Data published in ChEMBL document CHEMBL1148437, “Synthesis, structure-activity relationships, and mechanism of drug resistance of D- and L-beta-3'-fluoro-2',3'-unsaturated-4'-thionucleosides as anti-HIV agents” (J Med Chem, 2004).

Legend:
[1] = Compounds were evaluated for their potential toxic effect on uninfected PHA-stimulated human T-lymphoblastoid cell line (CEM); type: ADME
Summary of the method: (§1)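 Uninfected cells were seeded in 10-fold serial drug dilutions: Vero at 5×10^3, CEM at 2.5×10^3 and PHA-stimulated PBM at 5×10^4 cells/well. Vero were incubated 3 days, CEM 4 days and PBM 5 days, at 37 °C in 5% CO2. MTT was added overnight, followed by solubilization for 5 h and reading at 570 nm. IC50 was derived by the median effect method.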

PBMC [2] = assay: (§2) Anti-HIV activity in Human peripheral blood mononuclear (PBM) cells; type: functional, cell-based
Summary of the method: (§3)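 PHA-stimulated (2-3 days) human PBM cells from healthy seronegative donors, Ficoll-Hypaque isolated; bulk infection 1 h (HIV-1 LAI reference; xxBru clone), 100 TCID50/1×10^7 cells (flask) or 200 TCID50/6×10^5 cells/well; 10-fold serial dilutions; RPMI-1640, 16% FBS, IL-2, DEAE-dextran; 5 days 37 °C; supernatant RT activity (poly(rA)·oligo(dT), 3H-TTP); EC50/EC90 by median effect method.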

PBMC [3] = assay: as §2; type: functional; summary of the method: as §3
[4] = Compounds were evaluated for their potential toxic effect on uninfected PHA-stimulated human Peripheral blood mononuclear (PBM) cells; type: ADME; summary of the method: as §1
[5] = Compounds were evaluated for their potential toxic effect on uninfected […] cells; type: ADME, cell-based; conditions: Chlorocebus sabaeus; summary of the method: as §1
PBMC [6] = assay: Antiviral activity against wild type HIV virus(xxBRU) in Human peripheral blood mononuclear (PBM) cells; type: functional; summary of the method: as §3
PBMC [7] = assay: Antiviral activity against drug-resistant HIV-1 virus (M184v) in Human peripheral blood mononuclear (PBM) cells; type: functional
Summary of the method: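 PHA-stimulated (2-3 days) human PBM cells from seronegative donors infected 1 h in bulk with molecular clone HIV-1 M184Vpitt, then cultured with 10-fold serial compound dilutions in IL-2–supplemented RPMI-1640, 5 days, 37 °C, 5% CO2. Supernatant virus pelleted and assayed for RT activity (poly(rA)·oligo(dT), 3H-TTP, 2 h, 37 °C). EC50/EC90 from concentration-response curves by median effect method.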

With `Cc1cn([C@H]2C=C(F)[C@@H](CO)S2)c(=O)[nH]c1=O` the IC50 [1] was greater than 100 µM, the EC50 (PBMC [2]) was greater than 100 µM and the EC90 (PBMC [3]) was greater than 100 µM. For the same molecule, the IC50 [4] was greater than 100 µM and the IC50 [5] was greater than 100 µM.
Molecule `OC[C@H]1S[C@@H](n2cnc3c(O)ncnc32)C=C1F` has an IC50 [1] greater than 100 µM, an EC50 (PBMC [2]) greater than 100 µM and an EC90 (PBMC [3]) greater than 100 µM. The IC50 [4] was greater than 100 µM and the IC50 [5] was greater than 100 µM.
`Cc1cn([C@H]2C[C@H](N=[N+]=[N-])[C@@H](CO)O2)c(=O)[nH]c1=O` [ZIDOVUDINE] gave an IC50 [1] of 14.3 µM, an EC90 (PBMC [6]) of 0.01 µM and an EC90 (PBMC [7]) of 0.003 µM. The EC90 (PBMC [3]) was 0.01 µM, the IC50 [4] was greater than 100 µM and the IC50 [5] was 29 µM.
With `Nc1nc(=O)n([C@H]2C=C(F)[C@@H](CO)S2)cc1F` the IC50 [1] was greater than 100 µM, the EC50 (PBMC [2]) was greater than 100 µM and the EC90 (PBMC [3]) was greater than 100 µM. The IC50 [4] was greater than 100 µM and the IC50 [5] was greater than 100 µM.
`OC[C@@H]1S[C@H](n2cnc3c(O)ncnc32)C=C1F` showed an IC50 [1] greater than 100 µM, an EC50 (PBMC [2]) greater than 100 µM and an EC90 (PBMC [3]) greater than 100 µM. For the same molecule, the IC50 [4] was greater than 100 µM and the IC50 [5] was greater than 100 µM.
For `Cc1cn([C@@H]2C=C(F)[C@H](CO)S2)c(=O)[nH]c1=O`, the IC50 [1] was no less than 100 µM, the EC50 (PBMC [2]) was greater than 100 µM and the EC90 (PBMC [3]) was greater than 100 µM. The IC50 [4] was greater than 100 µM and the IC50 [5] was greater than 100 µM.
In the case of `Nc1nc(=O)n([C@@H]2C=C(F)[C@H](CO)S2)cc1F`, the IC50 [1] is reported as greater than 100 µM, the EC50 (PBMC [2]) is reported as 0.031 µM and the EC90 (PBMC [6]) is reported as 0.35 µM. For the same molecule, the EC90 (PBMC [7]) was greater than 100 µM, the EC90 (PBMC [3]) was 0.35 µM and the IC50 [4] was greater than 100 µM. For the same molecule, the IC50 [5] was 88.1 µM.
Work on `O=c1ccn([C@@H]2C=C(F)[C@H](CO)S2)c(=O)[nH]1` yielded an IC50 [1] greater than 100 µM, an EC50 (PBMC [2]) greater than 100 µM and an EC90 (PBMC [3]) greater than 100 µM. The IC50 [4] was greater than 100 µM and the IC50 [5] was greater than 100 µM.
For `Nc1nc(O)c2ncn([C@H]3C=C(F)[C@@H](CO)S3)c2n1`, the IC50 [1] was greater than 100 µM, the EC50 (PBMC [2]) was 23.4 µM and the EC90 (PBMC [3]) was greater than 100 µM. For the same molecule, the IC50 [4] was greater than 100 µM and the IC50 [5] was greater than 100 µM.
Molecule `Nc1ncnc2c1ncn2[C@@H]1C=C(F)[C@H](CO)S1` has an IC50 [1] greater than 100 µM, an EC50 (PBMC [2]) of 14.9 µM and an EC90 (PBMC [3]) of 57 µM. For the same molecule, the IC50 [4] was greater than 100 µM and the IC50 [5] was greater than 100 µM.
With `O=c1ccn([C@H]2C=C(F)[C@@H](CO)S2)c(=O)[nH]1` the IC50 [1] was greater than 100 µM, the EC50 (PBMC [2]) was greater than 100 µM and the EC90 (PBMC [3]) was greater than 100 µM. For the same molecule, the IC50 [4] was greater than 100 µM and the IC50 [5] was greater than 100 µM.
Molecule `Nc1ccn([C@@H]2C=C(F)[C@H](CO)S2)c(=O)n1` has an IC50 [1] greater than 100 µM, an EC50 (PBMC [2]) of 0.13 µM and an EC90 (PBMC [6]) of 1.7 µM. For the same molecule, the EC90 (PBMC [7]) was greater than 100 µM, the EC90 (PBMC [3]) was 1.7 µM and the IC50 [4] was greater than 100 µM. It also gave an IC50 [5] greater than 100 µM.
`Nc1ncnc2c1ncn2[C@H]1C=C(F)[C@@H](CO)S1` gave an IC50 [1] greater than 100 µM, an EC50 (PBMC [2]) greater than 100 µM and an EC90 (PBMC [3]) greater than 100 µM. It also gave an IC50 [4] greater than 100 µM and an IC50 [5] greater than 100 µM.
`Nc1ccn([C@@H]2CS[C@H](CO)O2)c(=O)n1` [LAMIVUDINE] showed an EC90 (PBMC [6]) of 0.08 µM.
With `Nc1nc(O)c2ncn([C@@H]3C=C(F)[C@H](CO)S3)c2n1` the IC50 [1] was greater than 100 µM, the EC50 (PBMC [2]) was 43.9 µM and the EC90 (PBMC [3]) was greater than 100 µM. It also gave an IC50 [4] greater than 100 µM and an IC50 [5] greater than 100 µM.
`Nc1ccn([C@H]2C=C(F)[C@@H](CO)S2)c(=O)n1` showed an IC50 [1] greater than 100 µM, an EC50 (PBMC [2]) greater than 100 µM and an EC90 (PBMC [3]) greater than 100 µM. For the same molecule, the IC50 [4] was greater than 100 µM and the IC50 [5] was greater than 100 µM.
